What was measured:
[1] = test system: Human immunodeficiency virus 1; test: Antiviral activity against wild type HIV1 in presence of 10% FBS; assay type: functional, organism-based
[2] = test system: Human immunodeficiency virus 1; test: Antiviral activity against HIV1 harboring G140S/Q148H double mutant in presence of 10% FBS; assay type: functional, organism-based
How it was run: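 HIV-1 carrying G140S/Q148H double-mutant integrase; antiviral EC50 determined with 10% FBS in the medium.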

[3] = test system: Human immunodeficiency virus 1; test: Antiviral activity against HIV1 harboring Q148R mutant; assay type: functional, organism-based
[4] = Cmax in Sprague-Dawley rat at 0.5 mg/kg, iv measured up to 4 hrs; assay type: ADME, organism-based; design: route intravenous, dose 0.5 mg/kg, time <=4; conditions: in vivo
How it was run: (§1)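 Male Sprague-Dawley rats dosed IV with compound as a PEG-400/ethanol (90:10) solution. Plasma exposure was followed for 4 h, and Cmax, t1/2, clearance and Vss were derived from that profile.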

[5] = Half life in Sprague-Dawley rat at 0.5 mg/kg, iv measured up to 4 hrs; assay type: ADME, organism-based; conditions: in vivo; how it was run: as §1
[6] = Clearance in Sprague-Dawley rat at 0.5 mg/kg, iv measured up to 4 hrs; assay type: ADME, organism-based; conditions: in vivo; how it was run: as §1
[7] = Volume of distribution at steady state in Sprague-Dawley rat at 0.5 mg/kg, iv measured up to 4 hrs; assay type: ADME, organism-based; conditions: in vivo, read-out: Vdss; how it was run: as §1
[8] = Binding affinity to wild type HIV1 integrase; design: species or system Human immunodeficiency virus 1
Integrase = Integrase (Human immunodeficiency virus 1, UniProt T1QYY3, G140S/Q148H); test: Binding affinity to […] HIV1 integrase G140S/Q148H mutant
[9] = Clearance in Beagle dog at 1 mg/kg, iv; assay type: ADME, organism-based, Canis lupus familiaris; conditions: in vivo
[10] = Cmax in Sprague-Dawley rat at 1 mg/kg, iv measured up to 4 hrs; assay type: ADME, organism-based; design: route intravenous, dose 1 mg/kg, time <=4; conditions: in vivo; how it was run: as §1
[11] = Half life in Sprague-Dawley rat at 1 mg/kg, iv measured up to 4 hrs; assay type: ADME, organism-based; conditions: in vivo; how it was run: as §1
[12] = Clearance in Sprague-Dawley rat at 1 mg/kg, iv measured up to 4 hrs; assay type: ADME, organism-based; conditions: in vivo; how it was run: as §1
[13] = Volume of distribution at steady state in Sprague-Dawley rat at 1 mg/kg, iv measured up to 4 hrs; assay type: ADME, organism-based; conditions: in vivo, read-out: Vdss; how it was run: as §1
[14] = Volume of distribution at steady state in cynomolgus monkey at 1 mg/kg, iv; assay type: ADME, organism-based, Macaca fascicularis; conditions: in vivo, read-out: Vdss
How it was run: (§2)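 Cynomolgus monkeys dosed IV or PO with compound formulated as a PEG-400/ethanol (90:10) solution. Oral bioavailability was taken from the PO versus IV exposure.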

[15] = Half life in cynomolgus monkey at 1 mg/kg, iv; assay type: ADME, organism-based, Macaca fascicularis; conditions: in vivo; how it was run: as §2
[16] = Oral bioavailability in Beagle dog at 5 mg/kg; assay type: ADME, organism-based, Canis lupus familiaris; conditions: in vivo
[17] = Volume of distribution at steady state in Beagle dog at 1 mg/kg, iv; assay type: ADME, organism-based, Canis lupus familiaris; conditions: in vivo, read-out: Vdss
[18] = Half life in Beagle dog at 1 mg/kg, iv; assay type: ADME, organism-based, Canis lupus familiaris; conditions: in vivo
[19] = Clearance in cynomolgus monkey at 1 mg/kg, iv; assay type: ADME, organism-based, Macaca fascicularis; conditions: in vivo; how it was run: as §2
[20] = AUC in Sprague-Dawley rat at 5 mg/kg, po; assay type: ADME, organism-based; design: dose 5 mg/kg; conditions: in vivo
[21] = Oral bioavailability in Sprague-Dawley rat at 5 mg/kg; assay type: ADME, organism-based; conditions: in vivo
[22] = AUC in Beagle dog at 5 mg/kg, po; assay type: ADME, organism-based, Canis lupus familiaris; design: dose 5 mg/kg; conditions: in vivo
[23] = AUC in cynomolgus monkey at 5 mg/kg, po; assay type: ADME, organism-based, Macaca fascicularis; design: dose 5 mg/kg; conditions: in vivo; how it was run: as §2
[24] = Oral bioavailability in cynomolgus monkey at 5 mg/kg; assay type: ADME, organism-based, Macaca fascicularis; conditions: in vivo; how it was run: as §2
[25] = test system: Human immunodeficiency virus 1; test: Antiviral activity against HIV1 harboring G140S/Q148H double mutant in presence of HSA; assay type: functional, organism-based
[26] = Ratio of EC50 for Antiviral activity against HIV1 harboring G140S/Q148H double mutant in presence of 10% FBS to EC50 for antiviral activity against HIV1 harboring G140S/Q148H double mutant in presence of HSA; assay type: functional, Human immunodeficiency virus 1

Row | Structure (SMILES) | EC50 [1] [nM] | EC50 [2] [nM] | also measured
1 | Cc1cc(F)ccc1CNC(=O)c1nc2n(c(=O)c1O)CC1CCC2(NC(=O)C(=O)N(C)C)CC1 | 1.3 | 558 | –
2 | CCOC(=O)C(=O)NC12CCC(CC1)Cn1c2nc(C(=O)NCc2ccc(F)cc2)c(O)c1=O | 21 | > 8000 | –
3 | CN(C)C(=O)C(=O)NC12CCC(CC1)Cn1c2nc(C(=O)NCc2ccc(F)c(Cl)c2)c(O)c1=O | 0.8 | 6 | –
4 | CN(C)C(=O)C(=O)NC12CCC(CC1)Cn1c2nc(C(=O)NCc2ccc(F)c(F)c2)c(O)c1=O | 0.7 | 17 | –
5 | CN(C)C(=O)CNC12CCC(CC1)Cn1c2nc(C(=O)NCc2ccc(F)cc2)c(O)c1=O | 7 | > 8000 | –
6 | CN(C)C(=O)C(=O)NC12CCC(CC1)Cn1c2nc(C(=O)NCc2ccc(F)cc2F)c(O)c1=O | 0.7 | 37 | –
7 | CN(C)CC(=O)NC12CCC(CC1)Cn1c2nc(C(=O)NCc2ccc(F)cc2)c(O)c1=O | 20 | > 8000 | –
8 | CN(C)C(=O)C(=O)NC12CCC(CC1)Cn1c2nc(C(=O)NCc2ccc(F)cc2C(F)(F)F)c(O)c1=O | 8 | > 8000 | –
9 | CN(C)C(=O)C(=O)NC12CCC(Cn3c1nc(C(=O)NCc1ccc(F)cc1)c(O)c3=O)C2 (stereo not drawn) | 2 | 39 | EC50 [3]: 26 nM
10 | CN(C)C(=O)C(=O)NC12CCC(CC1)Cn1c2nc(C(=O)NCc2ccc(F)cc2Cl)c(O)c1=O | 1.3 | 1320 | –
11 | CN(C)C(=O)C(=O)NC12CCC(CC1)Cn1c2nc(C(=O)NCc2ccc(F)cc2S(C)(=O)=O)c(O)c1=O | 11 | > 8000 | –
12 | CN(C)C(=O)C(=O)NC12CCC(CC1)n1c2nc(C(=O)NCc2ccc(F)cc2)c(O)c1=O | 8 | > 8000 | –
13 | CN(C)C(=O)C(=O)NC12CCC(CC1)Cn1c2nc(C(=O)NCc2ccc(F)cc2)c(O)c1=O | 1 | 10 | Cmax [4]: 1.93 µM; half-life [5]: 0.45 h; clearance [6]: 30.5 mL/min/kg; Vd [7]: 0.63 L/kg; Ki [8]: 2 nM; Ki (Integrase): 17 nM
14 | CN(C)C(=O)NC12CCC(CC1)Cn1c2nc(C(=O)NCc2ccc(F)cc2)c(O)c1=O | 14 | 361 | –
15 | CC(C)C(=O)C(=O)NC12CCC(CC1)Cn1c2nc(C(=O)NCc2ccc(F)cc2)c(O)c1=O | 2 | 94 | –
16 | Cc1cc(CNC(=O)c2nc3n(c(=O)c2O)CC2CCC3(NC(=O)C(=O)N(C)C)CC2)ccc1F | 0.7 | 3 | clearance [9]: 7 mL/min/kg; Cmax [10]: 5.3 µM; half-life [11]: 12.3 h; clearance [12]: 12.6 mL/min/kg; Vd [13]: 1.2 L/kg; Vd [14]: 0.26 L/kg; half-life [15]: 1.6 h; bioavailability [16]: 83%; Vd [17]: 0.3 L/kg; half-life [18]: 1.6 h; clearance [19]: 13.5 mL/min/kg; AUC [20]: 14.7 µM·h; bioavailability [21]: 103%; AUC [22]: 20.8 µM·h; AUC [23]: 2.89 µM·h; bioavailability [24]: 23%; EC50 [25]: 21 nM; Ratio EC50 [26]: 7; Ki [8]: 2 nM; Ki (Integrase): 8 nM
17 | CNC(=O)c1cc(F)ccc1CNC(=O)c1nc2n(c(=O)c1O)CC1CCC2(NC(=O)C(=O)N(C)C)CC1 | 60 | > 8000 | –
18 | CN(C)C(=O)C(=O)NC12CCC(CC1)Cn1c2nc(C(=O)NCc2ccc(F)c(C(F)(F)F)c2)c(O)c1=O | 1.4 | 32 | –
